Read-outs that look alike come from different tables or passages of the source. Blank lines part the entries; values can stand above or below the molecule they belong to.
Tests used:
[1] = tested on: MCF-7 cells; assay: MTT assay, anticancer activity, MCF-7; assay type: cell-based, human; settings: read-out: IC50 MCF-7
[2] = tested on: MCF-10A cells; assay: MTT assay, normal counterpart MCF-10A; assay type: cell-based, human; settings: read-out: IC50 MCF-10A, 72 h
[3] = tested on: MDA-MB-231 cells; assay: MTT assay, anticancer activity, MDA-MB-231; assay type: cell-based, human; settings: for IC50: read-out: IC50 MDA-MB-231
[4] = tested on: ROS production in murine macrophages RAW 264.7; assay: ROS production; assay type: cell-based; settings: LPS; for ROS reduction: concentration not stated in text (5 or 10 μM); for antioxidant activity (ROS production): lower dosage (5 μM)
Method in brief: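 RAW 264.7 cells received the same treatment as in the Griess assay: LPS 1 μg mL−1 plus test compound at 5 or 10 μM, 24 h, 1% FBS. NAC (5 × 103, 10 × 103, 20 × 103 μM) was the positive control. After PBS washing, H2DCFDA 25 μM was added for 40 min at 37 °C. Fluorescence was read at λex 485/λem 535. Results are % ROS from mean fluorescence of co-treated vs LPS-alone wells, three experiments in triplicate.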

[5] = target: T1, human topoisomerase I (hTopoI) (Homo sapiens, UniProt P11387); assay: Human topoisomerase I relaxation assay; assay type: biochemical; settings: for inhibition of hTopoI relaxation of supercoiled DNA: pHOT1, 1 h 37 °C, gel
T1 sequence (P11387 1-765): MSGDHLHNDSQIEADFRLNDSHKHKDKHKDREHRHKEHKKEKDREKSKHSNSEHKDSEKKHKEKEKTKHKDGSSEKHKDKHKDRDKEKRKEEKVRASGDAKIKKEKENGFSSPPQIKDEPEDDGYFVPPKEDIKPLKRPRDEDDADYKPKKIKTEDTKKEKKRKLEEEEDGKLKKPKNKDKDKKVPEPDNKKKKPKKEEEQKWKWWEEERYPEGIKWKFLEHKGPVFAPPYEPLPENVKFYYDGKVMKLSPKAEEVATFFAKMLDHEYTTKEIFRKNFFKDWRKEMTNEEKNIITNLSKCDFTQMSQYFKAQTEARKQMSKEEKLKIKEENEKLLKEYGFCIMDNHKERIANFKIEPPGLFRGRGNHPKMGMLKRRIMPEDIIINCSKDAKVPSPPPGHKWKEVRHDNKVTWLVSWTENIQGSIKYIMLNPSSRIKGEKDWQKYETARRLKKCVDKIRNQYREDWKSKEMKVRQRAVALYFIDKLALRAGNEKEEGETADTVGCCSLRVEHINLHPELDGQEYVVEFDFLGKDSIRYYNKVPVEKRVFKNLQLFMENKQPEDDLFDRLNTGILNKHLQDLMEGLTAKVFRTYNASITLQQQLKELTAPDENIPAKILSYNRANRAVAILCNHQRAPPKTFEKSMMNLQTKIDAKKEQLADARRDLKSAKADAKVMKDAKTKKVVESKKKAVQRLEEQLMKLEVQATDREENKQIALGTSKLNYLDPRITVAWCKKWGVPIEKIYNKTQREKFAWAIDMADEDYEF
Method in brief: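 Recombinant human topoisomerase I (2 units) with 0.25 μg supercoiled pHOT1 plasmid as substrate. Test compound (in DMSO) at 0.001, 0.01, 0.1 and 1 μM; DMSO vehicle control. Incubated 1 h at 37 °C. Run on a 1% agarose gel in 1× TAE without ethidium bromide, then post-stained with EB ([…], 30 min), washed and viewed under UV.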

[6] = tested on: NO production in murine macrophages RAW 264.7; assay: NO production; assay type: cell-based; settings: 24 h, LPS 1 μg/mL
Method in brief: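 Plated RAW 264.7 cells were treated after 24 h with test compound (5 or 10 μM, in DMSO) plus LPS 1 μg mL−1 in 1% FBS medium for 24 h. Indomethacin (5, 10, 50 μM) was the positive control. Medium was mixed 1:1 with Griess reagent for 30 min at RT and A540 was read. Results are % NO vs LPS-only, three experiments in triplicate.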

[7] = tested on: murine macrophages RAW 264.7; assay: MTT test, cytotoxicity on RAW 264.7 macrophages; assay type: cell-based; settings: for cytotoxicity toward RAW 264.7: 10 μM, 24 h
Method in brief: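 RAW 264.7 cells were kept in high-glucose DMEM with 10% FBS at 37 °C and 5% CO2. Cells were seeded in 48-well plates and exposed for 24 h to varying test compound concentrations (in DMSO). Viability was measured by MTT and expressed as % of control. Three independent experiments were run in triplicate.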

[8] = tested on: iNOS expression in murine macrophages RAW 264.7; assay: iNOS expression by immunofluorescence in RAW 264.7; assay type: cell-based; settings: 5 μM, co-treated with LPS 1 μg/mL, 24 h
Method in brief: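 On coverslips, RAW 264.7 cells received LPS 1 μg mL−1 with test compound (5 μM) or indomethacin (50 μM) in 1% FBS medium for 24 h. Cells were methanol-fixed (−20 °C, 15 min) and incubated overnight at 4 °C with anti-iNOS (1:100, 2% BSA), then Alexa Fluor 568 goat anti-mouse (1:500). DAPI 0.2 μg mL−1 was applied. Images taken at 40× were used for semi-quantitative fluorescence measurement, two independent experiments.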

[9] = tested on: MDA-MB-231 cells; assay: TUNEL assay, nuclear DNA damage; assay type: cell-based, human; settings: 1 μM, 24 h
Method in brief: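 MDA-MB-231 cells (DMEM/F12, 5% FBS) were grown on coverslips and treated for 24 h with 1 μM test compound in DMSO or with vehicle. Cells were PBS-washed, methanol-fixed (−20 °C, 15 min) and incubated with the one-step TUNEL (FITC) enzyme for 35 min at 37 °C in the dark. DAPI counterstain was 0.2 mg mL−1 for 10 min at RT. Imaging used fluorescence microscopy at 20× (490/515 nm; DAPI 350/460 nm), three independent experiments.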

[10] = MTT, mean ± SD, normal mammary epithelial cells

IC50 ([1]; MTT, 72 h, mean ± SD): 11.2 ± 0.6 µM
IC50 ([3]; MTT, 72 h, mean ± SD): 20.6 ± 1.4 µM
Molecule: C[C@H](c1ccccc1)n1cc[n+](C)c1.[Ag][I] [(R)-AgL1, (R)-3-Methyl-1-(1-phenylethyl)-1H-imidazol-3-ium silver(I) iodide]
IC50 [2, 10]: 72.8 ± 5.8 µM

IC50 ([1]; MTT, 72 h, mean ± SD): 9.7 ± 0.8 µM
IC50 ([3]; MTT, 72 h, mean ± SD): 17.6 ± 1.7 µM
Molecule: C[C@H](c1ccccc1)n1cc[n+]([C@H](C)c2ccccc2)c1.[Cl][Ag] [(R)-AgL2, 1,3-Bis((R)-1′-phenylethyl)imidazolium silver(I) chloride]
ROS reduction [4]: ~12%
IC50 [2, 10]: 24.8 ± 1.7 µM

inhibition of hTopoI relaxation of supercoiled DNA ([5]; 0.001 μM): partially
inhibition of hTopoI relaxation of supercoiled DNA ([5]; 0.01 μM): totally block
inhibition of hTopoI relaxation of supercoiled DNA ([5]; 0.1 μM): preserved
inhibition of hTopoI relaxation of supercoiled DNA ([5]; 1 μM): preserved
hTopoI inhibiting concentration, times lower than that of (S)-AuL1 ([5]; total inhibition 0.01 vs 1 μM): 100 times
IC50 ([1]; MTT, 72 h, mean ± SD): 6.8 ± 0.4 µM
IC50 ([3]; MTT, 72 h, mean ± SD): 5.8 ± 0.5 µM
Molecule: C[C@H](c1ccccc1)n1cc[n+](C)c1.[Cl][Au] [(R)-AuL1, (R)-3-Methyl-1-(1-phenylethyl)-1H-imidazol-3-ium gold(I) chloride]
IC50 [2, 10]: 2.1 ± 0.1 µM
reduction of NO production ([6]; 5 μM): about 18%
cytotoxicity toward RAW 264.7 [7]: cytotoxic

IC50 ([1]; MTT, 72 h, mean ± SD): 7 ± 0.6 µM
IC50 ([3]; MTT, 72 h, mean ± SD): 6.9 ± 0.3 µM
Molecule: C[C@H](c1ccccc1)n1cc[n+]([C@H](C)c2ccccc2)c1.[Cl][Au] [(R)-AuL2, 1,3-Bis((R)-1′-phenylethyl)imidazolium gold(I) chloride]
antioxidant activity (ROS production) [4]: did not exert any antioxidant activity
IC50 [2, 10]: 7.1 ± 0.5 µM
reduction of NO production ([6]; 5 μM): about 18%
cytotoxicity toward RAW 264.7 [7]: cytotoxic

IC50 ([1]; Homo sapiens, MCF7, 72 h): 34 ± 2.4 µM
IC50 ([3]; Homo sapiens, MDA-MB-231, 72 h): 71 ± 6.8 µM
Molecule: C[C@H](c1ccccc1)n1cc[n+](C)c1 [(R)-P1, (R)-3-Methyl-1-(1-phenylethyl)-1H-imidazol-3-ium iodide]
IC50 ([2]; Homo sapiens, MCF-10A): 40.3 ± 3.6 µM

IC50 ([1]; Homo sapiens, MCF7, 72 h): 58 ± 4.3 µM
IC50 ([3]; Homo sapiens, MDA-MB-231, 72 h): > 100 µM
Molecule: C[C@H](c1ccccc1)n1cc[n+]([C@H](C)c2ccccc2)c1 [(R)-P2, 1,3-Bis((R)-1′-phenylethyl)imidazolium chloride]
IC50 ([2]; Homo sapiens, MCF-10A): 28.2 ± 1.9 µM

IC50 ([1]; MTT, 72 h, mean ± SD): 4.2 ± 0.3 µM
IC50 ([3]; MTT, 72 h, mean ± SD): 14.3 ± 1.2 µM
Molecule: C[C@@H](c1ccccc1)n1cc[n+]([C@@H](C)c2ccccc2)c1.[Cl][Ag] [(S)-AgL2, 1,3-Bis((S)-1′-phenylethyl)imidazolium silver(I) chloride]
ROS reduction [4]: about 15%
IC50 [2, 10]: 24 ± 1.1 µM

IC50 ([1]; MTT, 72 h, mean ± SD): 1.8 ± 0.1 µM
IC50 ([3]; MTT, 72 h, mean ± SD): 2.3 ± 0.1 µM
Molecule: C[C@@H](c1ccccc1)n1cc[n+]([C@@H](C)c2ccccc2)c1.[Cl][Au] [(S)-AuL2, 1,3-Bis((S)-1′-phenylethyl)imidazolium gold(I) chloride]
antioxidant activity (ROS production) [4]: did not exert any antioxidant activity
IC50 [2, 10]: 5.3 ± 0.2 µM
cytotoxicity toward RAW 264.7 [7]: cytotoxic
intracellular iNOS expression vs LPS-treated cells [8]: net diminution

IC50 ([1]; Homo sapiens, MCF7, 72 h): > 100 µM
IC50 ([3]; Homo sapiens, MDA-MB-231, 72 h): 87 ± 7.6 µM
Molecule: C[C@@H](c1ccccc1)n1cc[n+](C)c1 [(S)-P1, (S)-3-Methyl-1-(1-phenylethyl)-1H-imidazol-3-ium iodide]
IC50 ([2]; Homo sapiens, MCF-10A): > 100 µM

IC50 ([1]; Homo sapiens, MCF7, 72 h): 16.3 ± 1.3 µM
IC50 ([3]; Homo sapiens, MDA-MB-231, 72 h): 10.8 ± 1.1 µM
Molecule: C[C@@H](c1ccccc1)n1cc[n+]([C@@H](C)c2ccccc2)c1 [(S)-P2, 1,3-Bis((S)-1′-phenylethyl)imidazolium chloride]
IC50 ([2]; Homo sapiens, MCF-10A): 28.8 ± 1.9 µM

Molecule: N.N.[Cl][Pt][Cl] [Cisplatin, cisplatin, reference compound]
IC50 ([1]; MTT, 72 h, mean ± SD): 37.3 ± 1.2 µM
IC50 [2, 10]: 79.4 ± 1.6 µM
IC50 ([3]; MTT, 72 h, mean ± SD): 29.5 ± 0.9 µM

Molecule: COc1ccc2c(c1)c(CC(=O)O)c(C)n2C(=O)c1ccc(Cl)cc1 [Ind, indomethacin, reference compound]
reduction of NO production ([6]; 50 μM): about 26%

Molecule: CC(=O)N[C@@H](CS)C(=O)O [NAC, N-acetyl-cysteine, reference compound]
reduction in ROS levels ([4]; 10 × 10^3 μM): about 25%
reduction in ROS levels ([4]; 20 × 10^3 μM): ~40%
residual viability vs LPS-treated cells ([7]; 5 × 10^3, 10 × 10^3 and 20 × 10^3 μM, data not shown): about 98.7%

inhibition of hTopoI relaxation of supercoiled DNA ([5]; 0.001 μM): no inhibition
inhibition of hTopoI relaxation of supercoiled DNA ([5]; 0.01 μM): partially
inhibition of hTopoI relaxation of supercoiled DNA ([5]; 0.1 μM): partially
inhibition of hTopoI relaxation of supercoiled DNA ([5]; 1 μM): totally inhibited
IC50 ([1]; MTT, 72 h, mean ± SD): 1.7 ± 0.1 µM
IC50 ([3]; MTT, 72 h, mean ± SD): 0.5 ± 0.1 µM
Molecule: (S)-3-Methyl-1-(1-phenylethyl)-1H-imidazol-3-ium gold(I) chloride [(S)-AuL1]
nuclear DNA damage (TUNEL green fluorescence) [9]: marked genomic DNA damage
reduction of ROS production ([4]; 10 μM): ~32%
IC50 [2, 10]: 11.5 ± 0.5 µM
reduction of NO production ([6]; 5 μM): about 33%
reduction of NO production ([6]; 10 μM): ~57%
intracellular iNOS expression vs LPS-treated cells [8]: net diminution

IC50 ([1]; MTT, 72 h, mean ± SD): 7.5 ± 0.8 µM
IC50 MDA-MB-231 ([3]; MTT, 72 h, mean ± SD): totally inactive
IC50 ([3]; MTT, 72 h, mean ± SD): > 100 µM
Molecule: (S)-3-Methyl-1-(1-phenylethyl)-1H-imidazol-3-ium silver(I) iodide [(S)-AgL1]
IC50 [2, 10]: 77.1 ± 6.8 µM
